# Experimental data as given in ChEMBL document CHEMBL1828519, “Tricyclic thiazolopyrazole derivatives as metabotropic glutamate receptor 4 positive allosteric modulators” (J Med Chem, 2011).
# Experiments:
# [1] = Ratio of drug level in brain to plasma of Sprague-Dawley rat at 10 mg/kg, po after 1 hr; format: ADME, organism-based; parameters: dose 10 mg/kg, route oral; conditions: read-out: BPR
# How it was run: (§1)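 Sprague-Dawley rats given 10 mg/kg orally as a suspension in 20% aqueous hydroxypropyl-β-cyclodextrin. Plasma and brain levels taken at 1 h post-dose. Brain/plasma ratio derived from these levels.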
# [2] = target: T1, Metabotropic glutamate receptor 2 (Homo sapiens, UniProt Q14416); test: Positive allosteric modulation of mGlu2 receptor assessed as potentiation of glutamate-induced calcium mobilization; format: functional
# [3] = Plasma protein binding in human; format: ADME, cell-free; conditions: read-out: PPB (converted)
# [4] = Plasma concentration in Sprague-Dawley rat at 10 mg/kg, po after 1 hr; format: ADME, organism-based; parameters: dose 10 mg/kg, route oral; how it was run: as §1
# [5] = target: T1, Metabotropic glutamate receptor 2; test: Negative allosteric modulation of mGlu2 receptor
# [6] = Kinetic solubility of the compound at pH 7.4 at room temperature; format: physicochemical; conditions: buffer, read-out: Kinetic_solubility
# How it was run: (§2)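 Kinetic solubility measured from DMSO stock solutions at room temperature. Assay run at the pH named in each line.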
# [7] = Intrinsic clearance in rat microsomes; format: ADME, Microsome
# How it was run: (§3)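 Intrinsic clearance measured in rat and human liver microsomes. Hepatic blood flow references given as 20 mL/min for rat and 1.5 L/min for human.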
# [8] = target: T2, Metabotropic glutamate receptor 1 (Homo sapiens, UniProt Q13255); test: Negative allosteric modulation of mGlu1 receptor
# [9] = target: T3, Metabotropic glutamate receptor 3 (Homo sapiens, UniProt Q14832); test: Positive allosteric modulation of mGlu3 receptor assessed as potentiation of glutamate-induced calcium mobilization; format: functional
# [10] = Plasma protein binding in rat; format: ADME, cell-free; conditions: read-out: PPB (converted)
# [11] = Fraction unbound in rat plasma; format: ADME, cell-free
# [12] = target: T4, Metabotropic glutamate receptor 4 (Homo sapiens, UniProt Q14833); test: Positive allosteric modulation of human mGlu4 receptor expressed in BHK cells assessed as potentiation of glutamate-induced calcium mobilization after 1 hr by FLIPR assay; format: functional, cell-based
# How it was run: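 Stable BHK line co-expressing human mGlu4 and murine Gα15, plated on poly-D-lysine 24 h ahead. Cells loaded 1 h at 37 °C, 5% CO2 with Calcium 3 dye in HBSS/20 mM HEPES pH 7.4, 0.1% BSA, 2.5 mM probenecid. Test agent added with an EC20 glutamate challenge. Peak fluorescence change read by FLIPR and fitted to the Hill equation. At least two independent runs in duplicate, means reported.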
# [13] = target: T2, Metabotropic glutamate receptor 1; test: Positive allosteric modulation of mGlu1 receptor assessed as potentiation of glutamate-induced calcium mobilization; format: functional
# [14] = target: T5, Metabotropic glutamate receptor 5 (Homo sapiens, UniProt P41594); test: Positive allosteric modulation of mGlu5 receptor assessed as potentiation of glutamate-induced calcium mobilization; format: functional
# P-gp (MDR1) [15] = test: Apparent permeability from basolateral to apical side of dog MDCK cells expressing human MDR1 by P-gp substrate assay; format: ADME, cell-based, Canis lupus familiaris
# How it was run: (§4)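 MDCK cells transfected with human MDR1, used as a P-gp substrate assay. Permeability measured in both directions, apical-to-basolateral and basolateral-to-apical. The efflux ratio is taken as B→A over A→B.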
# [16] = Intrinsic clearance in human microsomes; format: ADME, Microsome; how it was run: as §3
# [17] = Lipophilicity, log D of the compound at pH 7.4; format: physicochemical; conditions: buffer
# [18] = target: T6, Metabotropic glutamate receptor 7 (Homo sapiens, UniProt Q14831); test: Negative allosteric modulation of mGlu7 receptor
# [19] = Drug uptake in Sprague-Dawley rat brain at 10 mg/kg, po after 1 hr; format: ADME, organism-based; parameters: dose 10 mg/kg, route oral; conditions: read-out: Drug uptake; how it was run: as §1
# [20] = target: T5, Metabotropic glutamate receptor 5; test: Negative allosteric modulation of mGlu5 receptor
# [21] = Apparent permeability of the compound by PAMPA assay; format: ADME
# How it was run: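 Passive permeability measured in a PAMPA assay.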
# [22] = target: T6, Metabotropic glutamate receptor 7; test: Positive allosteric modulation of mGlu7 receptor assessed as potentiation of glutamate-induced calcium mobilization; format: functional
# [23] = Fraction unbound in rat brain; format: ADME, tissue-based
# How it was run: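 Brain free fraction determined by dialysis of rat brain homogenate.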
# [24] = target: T3, Metabotropic glutamate receptor 3; test: Negative allosteric modulation of mGlu3 receptor
# P-gp (MDR1) [25] = test: Apparent permeability from apical to basolateral side of dog MDCK cells expressing human MDR1 by P-gp substrate assay; format: ADME, cell-based, Canis lupus familiaris; how it was run: as §4
# [26] = Kinetic solubility of the compound at pH 1.5 at room temperature; format: physicochemical; conditions: buffer, read-out: Kinetic_solubility; how it was run: as §2
# [27] = Fraction unbound in human plasma; format: ADME, cell-free
# [28] = target: T4, Metabotropic glutamate receptor 4; test: Positive allosteric modulation of human mGlu4 receptor expressed in BHK cells assessed as potentiation of glutamate-induced response after 1 hr by FLIPR assay relative to glutamate; format: cell-based
# How it was run: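 BHK cells stably co-expressing human mGlu4 and murine G-protein […], grown in DMEM at 37 °C, 5% CO₂. Cells seeded 24 h before assay, then loaded with Calcium 3 no-wash dye in HBSS/HEPES pH 7.4 with 0.1% BSA and 2.5 mM probenecid for 1 h at 37 °C. FLIPR calcium read after stimulation with EC₂₀ glutamate plus compound. Emax is percent of maximal glutamate response. Mean of ≥2 independent duplicate experiments.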
# [29] = Drug uptake in Sprague-Dawley rat cerebrospinal fluid at 10 mg/kg, sc after 1 hr
# T2 sequence (Q13255 whole entry): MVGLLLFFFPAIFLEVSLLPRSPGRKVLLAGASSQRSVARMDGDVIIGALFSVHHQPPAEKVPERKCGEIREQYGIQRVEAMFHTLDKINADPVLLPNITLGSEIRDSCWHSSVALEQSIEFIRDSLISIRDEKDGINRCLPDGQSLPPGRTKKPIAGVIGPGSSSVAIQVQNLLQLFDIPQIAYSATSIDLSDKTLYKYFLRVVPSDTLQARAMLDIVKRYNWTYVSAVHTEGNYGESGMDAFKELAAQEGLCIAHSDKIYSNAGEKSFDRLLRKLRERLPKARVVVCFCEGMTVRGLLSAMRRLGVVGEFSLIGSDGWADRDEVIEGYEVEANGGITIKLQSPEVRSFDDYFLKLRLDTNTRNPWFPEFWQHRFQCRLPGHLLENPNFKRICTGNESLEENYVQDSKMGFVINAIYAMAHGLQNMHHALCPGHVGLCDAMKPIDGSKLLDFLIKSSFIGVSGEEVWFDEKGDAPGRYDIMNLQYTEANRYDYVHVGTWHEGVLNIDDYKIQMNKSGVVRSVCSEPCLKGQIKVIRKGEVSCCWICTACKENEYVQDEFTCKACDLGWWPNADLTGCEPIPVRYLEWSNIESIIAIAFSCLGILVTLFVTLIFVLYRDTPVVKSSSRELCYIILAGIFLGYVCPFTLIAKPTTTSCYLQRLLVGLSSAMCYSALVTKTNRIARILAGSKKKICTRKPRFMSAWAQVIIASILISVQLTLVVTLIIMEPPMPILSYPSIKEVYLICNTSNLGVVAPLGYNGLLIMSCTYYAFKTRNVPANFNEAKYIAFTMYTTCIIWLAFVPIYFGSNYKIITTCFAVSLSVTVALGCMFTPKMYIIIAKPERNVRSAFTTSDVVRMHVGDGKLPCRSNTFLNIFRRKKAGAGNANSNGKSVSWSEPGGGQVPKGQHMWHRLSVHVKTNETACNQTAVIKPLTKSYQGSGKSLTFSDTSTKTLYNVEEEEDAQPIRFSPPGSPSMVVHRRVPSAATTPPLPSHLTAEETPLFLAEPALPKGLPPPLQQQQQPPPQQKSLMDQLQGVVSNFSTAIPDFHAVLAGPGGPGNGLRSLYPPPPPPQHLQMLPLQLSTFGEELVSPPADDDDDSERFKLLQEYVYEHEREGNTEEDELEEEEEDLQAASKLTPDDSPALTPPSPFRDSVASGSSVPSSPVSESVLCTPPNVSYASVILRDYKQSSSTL
# T3 sequence (Q14832 whole entry): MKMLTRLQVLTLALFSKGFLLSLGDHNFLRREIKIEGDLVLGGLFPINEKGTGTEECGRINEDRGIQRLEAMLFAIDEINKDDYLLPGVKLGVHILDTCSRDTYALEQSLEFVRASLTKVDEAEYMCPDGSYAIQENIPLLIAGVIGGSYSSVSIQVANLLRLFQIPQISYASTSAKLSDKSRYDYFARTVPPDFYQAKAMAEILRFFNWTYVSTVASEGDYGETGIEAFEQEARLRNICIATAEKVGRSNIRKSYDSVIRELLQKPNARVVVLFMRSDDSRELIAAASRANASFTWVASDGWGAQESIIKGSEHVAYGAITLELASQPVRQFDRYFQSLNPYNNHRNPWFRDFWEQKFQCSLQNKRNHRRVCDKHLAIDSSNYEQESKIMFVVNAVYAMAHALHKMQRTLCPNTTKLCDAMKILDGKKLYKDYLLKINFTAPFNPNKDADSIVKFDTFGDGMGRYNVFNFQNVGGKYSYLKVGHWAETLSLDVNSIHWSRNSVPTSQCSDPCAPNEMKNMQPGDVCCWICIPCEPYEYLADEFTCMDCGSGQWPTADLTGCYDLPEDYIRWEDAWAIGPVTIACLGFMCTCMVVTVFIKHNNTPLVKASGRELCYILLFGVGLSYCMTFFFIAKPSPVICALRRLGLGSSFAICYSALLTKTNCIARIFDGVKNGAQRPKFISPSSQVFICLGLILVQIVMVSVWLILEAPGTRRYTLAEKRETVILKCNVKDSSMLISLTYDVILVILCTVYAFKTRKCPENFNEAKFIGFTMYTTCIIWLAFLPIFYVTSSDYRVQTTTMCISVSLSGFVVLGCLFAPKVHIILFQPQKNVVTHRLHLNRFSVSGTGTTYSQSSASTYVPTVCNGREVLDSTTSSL
# T1 sequence (Q14416 whole entry): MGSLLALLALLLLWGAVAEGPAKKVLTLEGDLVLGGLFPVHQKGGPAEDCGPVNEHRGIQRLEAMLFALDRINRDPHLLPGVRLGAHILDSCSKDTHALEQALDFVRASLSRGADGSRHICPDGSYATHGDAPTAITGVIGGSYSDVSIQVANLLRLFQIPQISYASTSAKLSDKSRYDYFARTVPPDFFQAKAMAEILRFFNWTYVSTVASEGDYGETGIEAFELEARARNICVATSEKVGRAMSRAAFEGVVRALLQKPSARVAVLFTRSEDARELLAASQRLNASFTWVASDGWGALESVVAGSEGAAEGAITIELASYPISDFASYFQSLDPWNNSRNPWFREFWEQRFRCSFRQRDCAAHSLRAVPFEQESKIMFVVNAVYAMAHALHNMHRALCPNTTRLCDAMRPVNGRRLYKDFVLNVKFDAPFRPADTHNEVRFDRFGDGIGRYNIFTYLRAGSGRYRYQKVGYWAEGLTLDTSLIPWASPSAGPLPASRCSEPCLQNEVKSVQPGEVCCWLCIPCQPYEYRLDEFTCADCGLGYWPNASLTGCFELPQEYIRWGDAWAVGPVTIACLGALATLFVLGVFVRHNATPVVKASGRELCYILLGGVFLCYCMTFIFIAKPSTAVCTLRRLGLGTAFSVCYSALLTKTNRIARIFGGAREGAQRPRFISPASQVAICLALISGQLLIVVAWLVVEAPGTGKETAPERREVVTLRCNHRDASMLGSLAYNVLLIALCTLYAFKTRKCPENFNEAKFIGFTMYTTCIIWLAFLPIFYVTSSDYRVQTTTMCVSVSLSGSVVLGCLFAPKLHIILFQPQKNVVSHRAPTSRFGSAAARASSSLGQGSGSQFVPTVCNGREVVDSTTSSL
# T6 sequence (Q14831 whole entry): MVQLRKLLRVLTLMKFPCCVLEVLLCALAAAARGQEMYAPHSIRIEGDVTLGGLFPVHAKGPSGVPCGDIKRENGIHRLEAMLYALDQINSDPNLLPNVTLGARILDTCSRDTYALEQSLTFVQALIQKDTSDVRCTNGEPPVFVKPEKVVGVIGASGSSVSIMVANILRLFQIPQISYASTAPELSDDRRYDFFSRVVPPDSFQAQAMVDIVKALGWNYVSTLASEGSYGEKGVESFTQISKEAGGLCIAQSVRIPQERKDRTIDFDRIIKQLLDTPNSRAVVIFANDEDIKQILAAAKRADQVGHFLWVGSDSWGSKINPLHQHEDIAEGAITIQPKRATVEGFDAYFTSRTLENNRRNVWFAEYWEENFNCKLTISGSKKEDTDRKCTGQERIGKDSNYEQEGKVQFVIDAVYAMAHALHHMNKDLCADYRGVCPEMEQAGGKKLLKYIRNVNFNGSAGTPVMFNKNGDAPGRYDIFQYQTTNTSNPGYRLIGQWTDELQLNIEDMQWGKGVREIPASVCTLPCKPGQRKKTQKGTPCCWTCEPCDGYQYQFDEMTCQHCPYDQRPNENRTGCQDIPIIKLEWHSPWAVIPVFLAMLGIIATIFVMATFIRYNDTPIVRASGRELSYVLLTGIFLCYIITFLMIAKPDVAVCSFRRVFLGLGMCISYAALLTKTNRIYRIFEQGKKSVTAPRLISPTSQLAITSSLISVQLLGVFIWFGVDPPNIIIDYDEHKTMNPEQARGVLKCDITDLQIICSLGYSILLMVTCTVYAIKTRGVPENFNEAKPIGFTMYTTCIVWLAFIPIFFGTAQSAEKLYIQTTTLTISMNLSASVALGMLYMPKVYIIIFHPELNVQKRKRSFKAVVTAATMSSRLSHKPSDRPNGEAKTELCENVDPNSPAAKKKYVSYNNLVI
# T5 sequence (P41594 whole entry): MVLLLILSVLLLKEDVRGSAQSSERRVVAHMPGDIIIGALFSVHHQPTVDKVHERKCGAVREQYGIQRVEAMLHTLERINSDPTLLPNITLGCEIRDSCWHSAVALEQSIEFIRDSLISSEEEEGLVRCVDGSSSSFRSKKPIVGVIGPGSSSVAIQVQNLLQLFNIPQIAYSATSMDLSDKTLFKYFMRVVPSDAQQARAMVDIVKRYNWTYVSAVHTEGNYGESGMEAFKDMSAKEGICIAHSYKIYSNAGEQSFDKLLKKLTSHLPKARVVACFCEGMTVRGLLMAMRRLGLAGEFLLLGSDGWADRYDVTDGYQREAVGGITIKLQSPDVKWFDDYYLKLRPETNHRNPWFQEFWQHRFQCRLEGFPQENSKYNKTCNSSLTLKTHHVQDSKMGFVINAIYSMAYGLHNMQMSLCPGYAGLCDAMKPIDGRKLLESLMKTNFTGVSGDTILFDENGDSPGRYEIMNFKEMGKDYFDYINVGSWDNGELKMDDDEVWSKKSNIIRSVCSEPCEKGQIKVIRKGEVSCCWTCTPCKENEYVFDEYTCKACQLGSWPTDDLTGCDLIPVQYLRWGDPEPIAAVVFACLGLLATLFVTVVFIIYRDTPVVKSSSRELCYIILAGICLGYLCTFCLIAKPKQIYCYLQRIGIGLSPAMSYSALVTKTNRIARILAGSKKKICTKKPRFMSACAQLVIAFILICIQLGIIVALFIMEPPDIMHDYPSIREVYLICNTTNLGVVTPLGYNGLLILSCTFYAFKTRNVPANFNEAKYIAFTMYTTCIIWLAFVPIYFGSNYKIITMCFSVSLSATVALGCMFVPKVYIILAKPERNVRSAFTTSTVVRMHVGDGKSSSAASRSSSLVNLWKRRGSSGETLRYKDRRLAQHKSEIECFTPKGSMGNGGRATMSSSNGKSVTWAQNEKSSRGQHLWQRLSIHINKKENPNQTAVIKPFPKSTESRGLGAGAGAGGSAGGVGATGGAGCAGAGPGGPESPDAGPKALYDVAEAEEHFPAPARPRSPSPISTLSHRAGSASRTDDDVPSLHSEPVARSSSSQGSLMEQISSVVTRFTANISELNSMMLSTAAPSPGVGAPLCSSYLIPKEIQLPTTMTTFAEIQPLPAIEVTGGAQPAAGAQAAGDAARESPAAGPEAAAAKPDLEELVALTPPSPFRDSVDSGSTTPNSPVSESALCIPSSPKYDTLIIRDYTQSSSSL
Compound,Kp at 1 h [1],EC50 [2] [µM],fraction unbound [3],concentration at 1 h [4] [ng/mL],IC50 [5] [µM],solubility kinetic [6] [µM],CL [7] [mL/min],IC50 [8] [µM],EC50 [9] [µM],fraction unbound [10],fraction unbound [11],EC50 [12] [nM],EC50 [13] [µM],EC50 [14] [µM],CL [16] [L/min],logD [17],concentration at 1 h [19] [ng/g],Papp [21] [×10⁻⁶ cm/s],fraction unbound [23],solubility kinetic [26] [µM],other results
c1ccc(Nc2nc3c(s2)CCCc2[nH]ncc2-3)nc1,0.8,> 10,0.006,259,> 10,1.2,36,> 10,> 10,0.011,0.011,9,> 10,> 10,10,5,200,9.4,0.0043,240,Papp B→A (P-gp (MDR1) [15]): 13 ×10⁻⁶ cm/s; IC50 [18]: > 10 µM; IC50 [20]: > 10 µM; EC50 [22]: > 10 µM; IC50 [24]: > 10 µM; Papp A→B (P-gp (MDR1) [25]): 24 ×10⁻⁶ cm/s
c1ccc(Nc2nc3c(s2)CCc2[nH]ncc2-3)nc1,0.5,> 10,0.008,987,> 10,0.1,37,> 10,> 10,0.023,0.023,220,> 10,> 10,5.6,4,517,3,0.0043,220,Papp B→A (P-gp (MDR1) [15]): 7.7 ×10⁻⁶ cm/s; IC50 [18]: > 10 µM; IC50 [20]: > 10 µM; EC50 [22]: > 10 µM; IC50 [24]: > 10 µM; Papp A→B (P-gp (MDR1) [25]): 22 ×10⁻⁶ cm/s
c1ccc(Nc2nc(-c3cn[nH]c3)cs2)nc1,1,,,766,,120,61,,,,0.092,410,,,11,3.1,744,32.9,0.014,220,fraction unbound [27]: 0.035; Emax [28]: 72%; concentration at 1 h [29]: 52 ng/mL
c1cnc(Nc2nc3c(s2)CCCc2[nH]ncc2-3)nc1,,> 10,0.031,0.7,> 10,3,92,> 10,> 10,0.006,0.006,7,> 10,> 10,9,3.8,3.1,1.5,0.016,100,Papp B→A (P-gp (MDR1) [15]): 21 ×10⁻⁶ cm/s; IC50 [18]: > 10 µM; IC50 [20]: > 10 µM; EC50 [22]: > 10 µM; IC50 [24]: > 10 µM; Papp A→B (P-gp (MDR1) [25]): 33 ×10⁻⁶ cm/s
